# In PMC8811920 (ACS Omega, 2022):
# Experiments:
# urease = test: Urease inhibition assay; assay type: biochemical; settings: 10 μL sample, 4 mg/mL in DMSO
# In short: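 Mix: 25 μL urease, 50 μL phosphate buffer (3 mM, pH 4.5, containing 100 mM urea) and 10 μL sample (4 mg/mL in DMSO); 15 min at 30 °C. Ammonia detected by phenol–nitroprusside reagent plus alkaline hypochlorite, then 50 min at 30 °C. Read at 630 nm. Thiourea as control. % inhibition = (OD blank − OD sample)/OD blank × 100.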
# S. setubal = test: Antibacterial assay of isolated compounds, S. setubal; assay type: cell-based; settings: cefixime positive control
# E. aerogenes = test: Antibacterial assay of isolated compounds, E. aerogenes; assay type: cell-based, Escherichia aerogenes; settings: cefixime positive control
# lipase = test: Lipase inhibition assay; assay type: biochemical; settings: 50 μL sample, 4 mg/mL in DMSO
# In short: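 Lipase dissolved at 10 mg/mL in ultrapure water, spun 5 min at 16,000 rpm; supernatant used. Assay buffer 100 mM Tris, pH 8.2. Mix: 350 μL buffer, 150 μL lipase, 50 μL sample (4 mg/mL in DMSO). Started with 450 μL substrate: 0.08% v/v olive oil in 5 mM sodium acetate pH 5.0 with 1% Triton X-100. Incubated 2 h at 37 °C, spun, read at 400 nm. Orlistat standard. % inhibition = (OD blank − OD sample)/OD blank × 100.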
# Total reducing power = settings: sample 4 mg/mL in DMSO, ascorbic acid equivalents
# In short: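 200 μL sample (4 mg/mL in DMSO) mixed with 400 μL phosphate buffer (0.2 mol/L, pH 6.6) and 1% potassium ferricyanide; 20 min at 50 °C. Added 10% trichloroacetic acid and centrifuged 10 min at 3000 rpm. 200 μL of upper layer mixed with 0.1% FeCl3 and read at 630 nm. Expressed as μg ascorbic acid equivalent/mg extract from a calibration curve. Triplicate.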
# [1] = Total antioxidant capacity; settings: sample 4 mg/mL in DMSO, ascorbic acid equivalents
# In short: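 100 μL sample (4 mg/mL in DMSO) mixed with 900 μL phosphomolybdenum reagent (0.6 M H2SO4, 28 mM sodium phosphate, 4 mM ammonium molybdate). Heated 90 min at 95 °C, cooled to room temperature, and 200 μL read at 630 nm. Quantified against an ascorbic acid calibration curve as μg AAE/mg extract. Triplicate.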
# [2] = DPPH radical scavenging assay; settings: 10 μL sample + 190 μL DPPH, 30 min, 37 °C
# In short: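 10 μL sample mixed with 190 μL DPPH solution in microplate and held 30 min at 37 °C. Absorbance read spectrophotometrically. % scavenging = (1 − Abs/Abc) × 100, where Abc is the reagent-only negative control; SC50 also described. Ascorbic acid as standard. Triplicate.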
# S. aureus (ATCC # 6538) = test: Antibacterial disc diffusion, S. aureus; assay type: cell-based, Staphylococcus aureus; settings: isolated compounds; cefixime positive control
# M. luteus = test: Antibacterial assay of isolated compounds, M. luteus; assay type: cell-based; settings: cefixime positive control
# α-amylase = test: α-Amylase inhibition assay; assay type: biochemical; settings: 10 μL sample, 4 mg/mL in DMSO
# In short: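 Mix in pH 6.8 phosphate buffer: α-amylase (0.14 U/mL), 10 μL sample (4 mg/mL in DMSO) and starch (2 mg/mL); 30 min at 50 °C. Stopped with 1 M HCl, then iodine/KI reagent (5 mM each) added. Read at 540 nm. Acarbose positive control at 5−200 μg/mL. Sample-free well taken as 100% activity; blank lacked sample and enzyme.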
# Salmonella typhi = test: Antibacterial assay of isolated compounds, S. typhi; assay type: cell-based; settings: cefixime positive control
SMILES,urease inhibition (%) (urease),"antibacterial ZOI, S. setubal (S. setubal) [mm]","antibacterial ZOI, E. aerogenes (E. aerogenes) [mm]",lipase inhibition (%) (lipase),TRP (Total reducing power) [μgAAE/mg extract],TAC [1] [μgAAE/mg extract],DPPH % (free-radical scavenging) [2] [%],"antibacterial ZOI, S. aureus (S. aureus (ATCC # 6538)) [mm]","antibacterial ZOI, M. luteus (M. luteus) [mm]",amylase inhibition (%) (α-amylase),"antibacterial ZOI, S. typhi (Salmonella typhi) [mm]",further results
"O=C(O)c1cccc(O)c1 [compound 6, 3-hydroxybenzoic acid]",59.8 ± 0.6,14 ± 1.7,15 ± 1.4,51.9 ± 0.7,62.5 ± 1.3,66.6 ± 1.5,65.8 ± 1.6,15 ± 1.6,15 ± 1.2,31.5 ± 0.8,16 ± 1.5,DPPH % (free-radical scavenging) ([2]; listed as 3-Hydroxybenzoic acid): 65.8%
"C[C@H]1[C@H](C)CC[C@]2(C(=O)O)CC[C@]3(C)C(=CC[C@@H]4[C@@]5(C)CC[C@H](O)C(C)(C)[C@@H]5CC[C@]43C)[C@H]12 [compound 5, 3β-hydroxy-urs-12-en-28-oic acid]",78.8 ± 0.5,13 ± 1.2,12 ± 1.3,76.6 ± 0.8,76.2 ± 1.5,70.4 ± 1.8,58.6 ± 1.7,13 ± 1.3,14 ± 1.4,48.9 ± 0.6,16 ± 1.8,"antibacterial ZOI, S. typhi (Salmonella typhi; listed as ursolic acid): 16 mm"
"O=C(O)c1ccccc1 [compound 4, benzoic acid]",65.8 ± 0.6,15 ± 1.7,12 ± 1.4,58.9 ± 0.7,59.5 ± 1.5,60.6 ± 1.8,50.8 ± 1.6,12 ± 1.6,13 ± 1.2,36.5 ± 0.9,15 ± 1.5,"antibacterial ZOI, S. typhi (Salmonella typhi; listed as benzoic acid): 15 mm"
"CCCCCCCCCCCCCCCCCCCCCCCCCCCCCCO [compound 2, 1-triacontanol]",82.5 ± 0.8,15 ± 1.2,15 ± 1.4,50.8 ± 0.9,55.2 ± 1.8,89.5 ± 1.6,59.4 ± 2.1,9 ± 1.3,10 ± 0.9,29.9 ± 1.4,10 ± 1.3,"antibacterial ZOI, S. setubal (S. setubal; listed as 1-triacontanol): 15 mm; antibacterial ZOI, E. aerogenes (E. aerogenes; listed as 1-triacontanol): 15 mm; TAC ([1]; listed as 1-triacontanol): 89.5 μgAAE/mg extract"
"C=C(C)[C@@H]1CC[C@]2(C)CC[C@]3(C)[C@H](CC[C@@H]4[C@@]5(C)CC[C@H](O)C(C)(C)[C@@H]5CC[C@]43C)[C@@H]12 [compound 1, lup-20(29)-en-3β-ol]",85.8 ± 0.9,12 ± 1.3,14 ± 1.1,84.0 ± 0.8,96.9 ± 1.6,55.5 ± 1.3,68.8 ± 1.1,14 ± 1.2,15 ± 1.1,16.0 ± 0.4,18 ± 1.3,"TRP (Total reducing power; listed as lupeol): 96.9 μgAAE/mg extract; DPPH % (free-radical scavenging) ([2]; listed as lupeol): 68.8%; antibacterial ZOI, S. typhi (Salmonella typhi; listed as lupeol): 18 mm"
"COC(=O)c1ccccc1 [compound 3, methyl benzoate]",55.1 ± 1.2,13 ± 1.1,15 ± 1.1,50.3 ± 0.5,45.2 ± 1.6,82.5 ± 1.3,49.4 ± 1.9,7 ± 0.8,14 ± 1.1,26.2 ± 0.5,10 ± 1.1,TAC ([1]; listed as methyl benzoate): 82.5 μgAAE/mg extract
